Source: ChEMBL document CHEMBL1921794, “Synthesis and in vitro evaluation of analogues of avocado-produced toxin (+)-(R)-persin in human breast cancer cells” (Bioorg Med Chem, 2011)

Columns and labels:
MDA-MB-231 = assay: Cytotoxicity against ER, BimEL, BimL and BimS deficient human MDA-MB-231 cells expressing p53 mutant assessed as growth inhibition after 24 hrs by MTS assay; assay type: functional, cell-based; settings: MDA-MB-231, 24 h
Method in brief: (§1)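 ATCC breast cancer cells kept in RPMI-1640 with 5% FCS, insulin and glutamine under standard conditions. Cells in 96-well plates were treated in triplicate for 24 h with drug or vehicle. MTS viability was read as absorbance at 490 nm, expressed as a percentage of solvent controls, and IC50 was derived.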

LNCaP = assay: Cytotoxicity against human LNCAP cells expressing AR, wild type p53, BimEL, BimL and BimS assessed as growth inhibition after 24 hrs by MTS assay; assay type: functional, cell-based
Method in brief: (§2)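 Cell lines were obtained from ATCC, plated in 96-well plates, and exposed in triplicate to drug or vehicle for 24 h. Viability was measured by MTS absorbance at 490 nm, taken as a percentage of solvent-treated controls, and IC50 was derived.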

MCF-10A = assay: Cytotoxicity against ER, BimL and BimS deficient human MCF10A cells expressing wild type p53, BimEL assessed as growth inhibition after 24 hrs by MTS assay; assay type: cell-based; method in brief: as §2
MCF7 [1] = assay: Cytotoxicity against human MCF7 cells expressing ER assessed as growth inhibition after 24 hrs by MTS assay; assay type: functional, cell-based; settings: MCF7, 24 h; method in brief: as §1
PC-3 = assay: Cytotoxicity against AR and BimS deficient human PC3 cells expressing p53 mutant, BimEL, BimL assessed as growth inhibition after 24 hrs by MTS assay; assay type: functional, cell-based; settings: PC-3, 24 h; method in brief: as §2
SK-BR-3 = assay: Cytotoxicity against ER deficient human SKBR3 cells expressing p53 mutant, BimEL, BimL and BimS assessed as growth inhibition after 24 hrs by MTS assay; assay type: functional, cell-based; settings: SK-BR-3, 24 h; method in brief: as §1
T47D = assay: Cytotoxicity against BimL, BimS deficient human T47D cells expressing ER, p53 mutant, BimEL assessed as growth inhibition after 24 hrs by MTS assay; assay type: functional, cell-based; method in brief: as §1
IGROV-1 = assay: Cytotoxicity against human IGROV1 cells expressing p53 mutant, BimEL, BimL and BimS assessed as growth inhibition after 24 hrs by MTS assay; assay type: functional, cell-based; settings: IGROV-1, 24 h; method in brief: as §2
Hs-578T = assay: Cytotoxicity against ER, BimEL, BimL and BimS deficient human Hs578T cells expressing p53 mutant assessed as growth inhibition after 24 hrs by MTS assay; assay type: functional, cell-based; method in brief: as §1
OVCAR-3 = assay: Cytotoxicity against BimEL, BimL and BimS deficient human OVCAR3 cells expressing p53 mutant assessed as growth inhibition after 24 hrs by MTS assay; assay type: functional, cell-based; settings: OVCAR-3, 24 h; method in brief: as §2
MDA-MB-157 = assay: Cytotoxicity against ER, BimL and BimS deficient human MDA-MB-157 cells expressing p53 mutant, BimEL assessed as growth inhibition after 24 hrs by MTS assay; assay type: functional, cell-based; settings: MDA-MB-157, 24 h; method in brief: as §1
MCF7 [2] = assay: Cytotoxicity against human MCF7 cells expressing ER, wild type p53, BimEL, BimL and BimS assessed as growth inhibition after 24 hrs by MTS assay; assay type: functional, cell-based; settings: MCF7, 24 h; method in brief: as §1
MDA-MB-468 = assay: Cytotoxicity against ER deficient human MDA-MB-468 cells expressing p53 mutant, BimEL, BimL and BimS assessed as growth inhibition after 24 hrs by MTS assay; assay type: functional, cell-based; settings: MDA-MB-468, 24 h; method in brief: as §1

SMILES: CCCCCCCCCCCCCCCCCC(=O)C[C@@H](O)COC(C)=O
- IC50 (MDA-MB-231): > 39 µM
- IC50 (LNCaP): > 39 µM
- IC50 (MCF-10A): > 39 µM
- IC50 (MCF7 [1]): 17.1 µM
- IC50 (PC-3): > 39 µM
- IC50 (SK-BR-3): > 39 µM
- IC50 (T47D): 20.7 µM
- IC50 (IGROV-1): > 39 µM
- IC50 (Hs-578T): > 39 µM
- IC50 (OVCAR-3): > 39 µM
- IC50 (MDA-MB-157): > 39 µM
- IC50 (MCF7 [2]): 18.2 µM
- IC50 (MDA-MB-468): > 39 µM

SMILES: CCCCCCC(=O)C[C@@H](O)COC(C)=O
- IC50 (MCF7 [1]): > 65 µM

SMILES: CCCCC/C=C\C/C=C\CCCCCCCC(=O)C[C@@H](O)COC(=O)c1ccccc1
- IC50 (MCF7 [1]): 27 µM

SMILES: CCCCC/C=C\C/C=C\CCCCCCCC(=O)C[C@H](COC(=O)c1ccccc1)OC(=O)c1ccccc1
- IC50 (MCF7 [1]): > 27 µM

SMILES: CCCCC/C=C\C/C=C\CCCCCCCC(=O)C[C@@H](O)COC(=O)c1ccc(Br)cc1
- IC50 (MCF7 [1]): 23.8 µM

SMILES: CCCCC/C=C\C/C=C\CCCCCCCC(=O)C[C@H](COC(=O)c1ccc(Br)cc1)OC(=O)c1ccc(Br)cc1
- IC50 (MCF7 [1]): > 21 µM

SMILES: CCCCC/C=C\C/C=C\CCCCCCCC(=O)/C=C/COC(=O)c1ccc([N+](=O)[O-])cc1
- IC50 (MCF7 [1]): > 32 µM

SMILES: CCCCC/C=C\C/C=C\CCCCCCCC(=O)C[C@H](COC(=O)c1ccc([N+](=O)[O-])cc1)OC(=O)c1ccc([N+](=O)[O-])cc1
- IC50 (MCF7 [1]): > 24 µM

SMILES: CCCCC/C=C\C/C=C\CCCCCCCC(=O)C[C@@H](O)COC(=O)c1ccncc1
- IC50 (MCF7 [1]): 20.1 µM

SMILES: CCCCCCCCCCCCCCCCCC(=O)C(C)(C)[C@@H](O)COC(C)=O
- IC50 (MCF7 [1]): 29 µM

SMILES: CCCCC/C=C\C/C=C\CCCCCCCC(=O)C[C@@H](O)COC(C)=O
- IC50 (MDA-MB-231): > 39 µM
- IC50 (LNCaP): 22 µM
- IC50 (MCF-10A): > 39 µM
- IC50 (MCF7 [1]): 15.1 µM
- IC50 (PC-3): 30 µM
- IC50 (SK-BR-3): 19.7 µM
- IC50 (T47D): 30.3 µM
- IC50 (IGROV-1): 15.6 µM
- IC50 (Hs-578T): 32.1 µM
- IC50 (OVCAR-3): 27.9 µM
- IC50 (MDA-MB-157): 12.8 µM
- IC50 (MCF7 [2]): 15.1 µM
- IC50 (MDA-MB-468): 25 µM
